# In ChEMBL document CHEMBL4765302, “Design, synthesis and biological evaluation of novel histone deacetylase1/2 (HDAC1/2) and cyclin-dependent Kinase2 (CDK2) dual inhibitors against malignant cancer” (Eur J Med Chem, 2020):
# pIC50: −log10 of the molar value.
# Tests used:
# HCT-116 [1] = assay: Antiproliferative activity against human HCT-116 cells assessed as reduction in cell growth at 2 uM incubated for 72 hrs by CCK-8 assay relative to control; type: functional
# HCT-116 [2] = assay: Antiproliferative activity against human HCT-116 cells assessed as reduction in cell growth at 8 uM incubated for 72 hrs by CCK-8 assay relative to control; type: functional
# HepG2 [3] = assay: Antiproliferative activity against human HepG2 cells assessed as reduction in cell growth at 2 uM incubated for 72 hrs by CCK-8 assay relative to control; type: functional
# HepG2 [4] = assay: Antiproliferative activity against human HepG2 cells assessed as reduction in cell growth at 8 uM incubated for 72 hrs by CCK-8 assay relative to control; type: functional
# NCI-H460 [5] = assay: Antiproliferative activity against human H460 cells assessed as reduction in cell growth at 2 uM incubated for 72 hrs by CCK-8 assay relative to control; type: functional
# NCI-H460 [6] = assay: Antiproliferative activity against human H460 cells assessed as reduction in cell growth at 8 uM incubated for 72 hrs by CCK-8 assay relative to control; type: functional
# Histone deacetylase 1 = Histone deacetylase 1 (Homo sapiens, UniProt Q13547); assay: Inhibition of recombinant human HDAC1 at 10 uM using SIRT1 as substrate incubated for 10 mins followed by substrate addition and measured after 30 mins by fluorescence based assay relative to control; details: time 40.0 min
# Method in brief: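 Enzyme inhibition of HDAC1 measured at a single concentration of 10 µM, tested alongside the cell-growth screen.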
# NCI-H460 [7] = assay: Antiproliferative activity against human NCI-H460 cells assessed as reduction in cell growth incubated for 72 hrs by CCK-8 assay; type: functional, cell-based; details: NCI-H460, 72 h
# Method in brief: (§1)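 IC50 by CCK-8 assay across five solid-tumour lines (HCT116, HepG2, H460, HeLa, A375). Run only for compounds chosen after the single-concentration screen, with CS055 and roscovitine as references.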
# A-375 = assay: Antiproliferative activity against human A-375 cells assessed as reduction in cell growth incubated for 72 hrs by CCK-8 assay; type: functional, cell-based; details: A-375, 72 h; method in brief: as §1
# HepG2 [8] = assay: Antiproliferative activity against human HepG2 cells assessed as reduction in cell growth incubated for 72 hrs by CCK-8 assay; type: functional, cell-based; details: HepG2, 72 h; method in brief: as §1
# HCT-116 [9] = assay: Antiproliferative activity against human HCT-116 cells assessed as reduction in cell growth incubated for 72 hrs by CCK-8 assay; type: functional, cell-based; details: HCT-116, 72 h; method in brief: as §1
# HeLa = assay: Antiproliferative activity against human HeLa cells assessed as reduction in cell growth incubated for 72 hrs by CCK-8 assay; type: functional, cell-based; method in brief: as §1
# Chain of Histone deacetylase 1 (Q13547 whole entry): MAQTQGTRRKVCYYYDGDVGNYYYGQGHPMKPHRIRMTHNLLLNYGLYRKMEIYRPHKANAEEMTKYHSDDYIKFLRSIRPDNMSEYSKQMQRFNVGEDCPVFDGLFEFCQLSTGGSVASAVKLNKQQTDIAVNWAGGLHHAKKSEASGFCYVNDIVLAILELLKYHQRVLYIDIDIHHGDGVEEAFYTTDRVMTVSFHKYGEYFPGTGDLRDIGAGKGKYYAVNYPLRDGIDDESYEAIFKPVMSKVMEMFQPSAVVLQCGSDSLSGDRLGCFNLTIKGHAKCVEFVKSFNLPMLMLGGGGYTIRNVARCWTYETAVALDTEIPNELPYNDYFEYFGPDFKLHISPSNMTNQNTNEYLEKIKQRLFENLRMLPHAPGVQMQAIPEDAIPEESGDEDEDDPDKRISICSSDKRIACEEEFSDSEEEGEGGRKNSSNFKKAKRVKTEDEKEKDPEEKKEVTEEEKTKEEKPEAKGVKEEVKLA
Structure (SMILES),inhibition at 2 µM (HCT-116 [1]) [%],inhibition at 8 µM (HCT-116 [2]) [%],inhibition at 2 µM (HepG2 [3]) [%],inhibition at 8 µM (HepG2 [4]) [%],inhibition at 2 µM (NCI-H460 [5]) [%],inhibition at 8 µM (NCI-H460 [6]) [%],inhibition (Histone deacetylase 1) [%],pIC50 (NCI-H460 [7]),pIC50 (A-375),pIC50 (HepG2 [8]),pIC50 (HCT-116 [9]),pIC50 (HeLa)
CCCCn1cnc2c(NCc3ccc(C(=O)Nc4ccccc4N)cc3)nc(Cl)nc21,4.89,40.9,6.8,19.6,19.7,23.7,9.56,–,–,–,–,–
Nc1ccccc1NC(=O)/C=C/c1ccc(Cn2cnc3c(N4CCOCC4)nc(Cl)nc32)cc1,17.8,55.4,19,40.9,1.24,37.9,25.7,–,–,–,–,–
Nc1ccccc1NC(=O)c1ccc(Cn2cnc3c(NCc4ccccc4)nc(Cl)nc32)cc1,68.3,78.3,7.55,62.8,44.7,61.2,76,4.95,5.23,5.11,5.97,5.17
Nc1ccccc1NC(=O)/C=C/c1ccc(Cn2cnc3c(NC4CCCCC4)nc(Cl)nc32)cc1,3.34,18.7,3.83,42.6,8.09,24.9,28.2,–,–,–,–,–
CN1CCN(c2nc(Cl)nc3c2ncn3Cc2ccc(C(=O)Nc3ccccc3N)cc2)CC1,71.6,72.8,60.4,75,13.4,55,80.5,5.21,5.80,5.70,6.51,5.93
CC1CCN(c2nc(Cl)nc3c2ncn3Cc2ccc(/C=C/C(=O)Nc3ccccc3N)cc2)CC1,4.24,26.9,8.73,32.2,8.24,10.8,4.87,–,–,–,–,–
Nc1ccccc1NC(=O)/C=C/c1ccc(Cn2cnc3c(Nc4cccc(OC(F)(F)F)c4)nc(Cl)nc32)cc1,2.8,5.23,16.2,37.6,2.1,66.7,40.3,–,–,–,–,–
COC(CCn1cnc2c(NCc3ccc(C(=O)Nc4ccccc4N)cc3)nc(Cl)nc21)OC,6.39,11.9,8.52,34.2,43.7,51.2,29.5,–,–,–,–,–
Nc1ccccc1NC(=O)/C=C/c1ccc(Cn2cnc3c(Nc4cccc(Cl)c4)nc(Cl)nc32)cc1,12.9,15.8,35.8,49.3,7.11,29.4,23.6,–,–,–,–,–
CCCn1cnc2c(NCc3ccc(C(=O)Nc4ccccc4N)cc3)nc(Cl)nc21,28.5,29.6,12.4,14.1,31,39.2,11.4,–,–,–,–,–
CCC(C)n1cnc2c(NCc3ccc(C(=O)Nc4ccccc4N)cc3)nc(Cl)nc21 (configuration not stated),74.6,75.1,45,65,47.3,67.7,94.7,5.31,5.54,5.52,6.14,5.52
Nc1ccccc1NC(=O)c1ccc(CNc2nc(Cl)nc3c2ncn3C2CCCC2)cc1,75.6,80.6,54.7,74.9,–,57.4,90.9,5.24,5.55,5.46,6.07,5.52
Nc1ccccc1NC(=O)c1ccc(CNc2nc(Cl)nc3c2ncn3Cc2ccccc2)cc1,7.7,11.4,5.01,5.32,43.8,46.4,27.6,–,–,–,–,–
Nc1ccccc1NC(=O)c1ccc(Cn2cnc3c(N4CCOCC4)nc(Cl)nc32)cc1,77.7,80.7,56.9,71.3,5.05,47,93.2,5.22,5.57,5.55,6.35,5.69
Nc1ccccc1NC(=O)c1ccc(Cn2cnc3c(Nc4cccc(OC(F)(F)F)c4)nc(Cl)nc32)cc1,1.6,46.6,1.88,31.2,47.7,62.4,37.4,–,–,–,–,–
Cc1ccc(Nc2nc(Cl)nc3c2ncn3Cc2ccc(/C=C/C(=O)Nc3ccccc3N)cc2)cc1,0.27,15,33.6,43,31.3,51.3,41.8,–,–,–,–,–
CC1CCN(c2nc(Cl)nc3c2ncn3Cc2ccc(C(=O)Nc3ccccc3N)cc2)CC1,70.9,78.6,1.22,65.3,11.8,40.9,75.3,5.13,5.37,5.29,6.02,5.35
CC(C)n1cnc2c(NCc3ccc(C(=O)Nc4ccccc4N)cc3)nc(Cl)nc21,73.2,76,63.8,74.4,54.1,80.5,89.7,5.47,5.66,5.48,6.10,5.67
Nc1ccccc1NC(=O)c1ccc(Cn2cnc3c(Nc4ccc(-c5ccccn5)cc4)nc(Cl)nc32)cc1,69.5,73.7,11.5,41.2,18.1,30.8,43.9,4.74,4.73,4.52,5.90,< 4.70
Nc1ccccc1NC(=O)c1ccc(Cn2cnc3c(Nc4cccc(Cl)c4)nc(Cl)nc32)cc1,56.2,78.4,29.9,66.7,10.3,67,61.3,5.18,5.22,5.01,5.63,4.95
Nc1ccccc1NC(=O)/C=C/c1ccc(Cn2cnc3c(Nc4ccccc4)nc(Cl)nc32)cc1,7.75,30.9,16.4,41.9,2.05,28.7,14.8,–,–,–,–,–
Nc1ccccc1NC(=O)c1ccc(Cn2cnc3c(Nc4ccccc4)nc(Cl)nc32)cc1,71.4,83.5,49.6,74.8,42.7,77.8,84,5.24,5.55,5.38,5.97,5.53
CCCCn1cnc2c(Nc3cccc(Cl)c3)nc(NCCOCc3ccc(/C=C/C(=O)Nc4ccccc4N)cc3)nc21,4.76,10.8,20.4,30.4,25.7,51.1,24.6,–,–,–,–,–
Nc1ccccc1NC(=O)/C=C/c1ccc(Cn2cnc3c(NCc4ccccc4)nc(Cl)nc32)cc1,2.85,17.4,11.5,37.7,4.62,49.1,22.5,–,–,–,–,–
